Cl transport mod: modulates chloride dependent transport by human KCC2 | KCC2 cells, thallium flux FluoZin-2 fluorescence | Q9H2X9 | actives 2.2% (n = 190,000) | B-score of Tl+ flux slope (higher = more flux/activation; lower = inhibition) at 10 µM;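 active = thallium flux slope and its plate-corrected score both differing from the plate sample mean at a set confidence after two filtering rounds, in either direction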;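 also: slope of fluorescence scaled to starting intensity during 10 to 20 s after thallium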
WT yeast gro inh: growth inhibition of WT yeast, mitochondrial fusion screen; inhibition, % at 10 µM; AID 1362; mitochondrial fusion phenotypic screen, WT strain; actives 2.1% (n = 190,000); in the data active = inhibition above about 58%; tested in S. cerevisiae
Diaph inh CS: counter-screen for diaphorase-based assays: diaphorase inhibitors and chemical oxidizers. actives 0.69% (n = 190,000). inhibition, % at 20 µM. diaphorase resazurin-to-resorufin fluorescence, NADH, 16 min; bacterial (C. kluyveri) enzyme, not human;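 active = primary screen inhibition at 20 µM above a set limit, cut at about 50% in these data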
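System: Diaphorase enzyme from Clostridium kluyveri | Amount: Enzyme working solution with 0.14 U/mL diaphorase | Benchmarks: No-NADH positive control and DMSO neutral control | Signal: Fluorescence of resorufin formed from resazurin, Ex 544/Em 590 nm | Schedule: 16-min room-temperature incubation before reading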
Diaph act CS: counter-screen for diaphorase-based assays: diaphorase activators and chemical reducers; Diaphorase/resazurin coupled assay, resorufin fluorescence, 16 min; active compounds read high; 1 = vehicle wells, 0 = NADH-free wells; AID 1229; actives 0.005% (n = 190,000); activation factor at 20 µM;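 active = diaphorase activity raised at least twofold by the compound at 20 µM; inactive = activation factor below 2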
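System – purified diaphorase enzyme from Clostridium kluyveri · Input – enzyme 0.07 U/mL final · Also added – final NADH 0.114 mM, resazurin 0.1 mM · Measured by – fluorescence of resorufin, 544 nm excitation, 590 nm emission · Timing – 16 min enzyme reaction, ambient temperature · Measure – resorufin increase flagging diaphorase activators or reducers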
L major viab: inhibitors of Leishmania major promastigote growth. Leishmania major promastigotes, resazurin fluorescence viability. inhibition, % at 10 µM. actives 9% (n = 200,000). AID 1063; in the data active = inhibition above about 50%;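 also: promastigotes grown with compound for 44 hours at 28 °C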
ROMK mod: modulates human ROMK potassium channel activity; actives 2% (n = 130,000); B-score at 10 µM; Tet-inducible ROMK, thallium flux fluorescence; actives lie on both sides;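 active = signal ratio slope over the read window, or its plate-corrected B-score, at least 3 SD from the plate mean, either direction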;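 also: B-score of the F/F0 ratio slope over 7 to 12 s after thallium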
Target sequence (P48048 whole entry, looked up): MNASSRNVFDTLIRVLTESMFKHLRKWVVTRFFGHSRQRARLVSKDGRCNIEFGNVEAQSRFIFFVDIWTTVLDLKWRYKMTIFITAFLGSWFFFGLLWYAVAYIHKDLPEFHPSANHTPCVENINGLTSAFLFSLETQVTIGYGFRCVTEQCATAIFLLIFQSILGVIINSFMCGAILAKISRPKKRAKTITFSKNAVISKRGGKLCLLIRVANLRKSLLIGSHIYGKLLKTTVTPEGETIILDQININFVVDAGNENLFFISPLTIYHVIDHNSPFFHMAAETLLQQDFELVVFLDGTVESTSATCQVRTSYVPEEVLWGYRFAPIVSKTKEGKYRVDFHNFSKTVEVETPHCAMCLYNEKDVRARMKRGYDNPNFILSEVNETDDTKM
KCC2 secondary: confirmation of human KCC2 transport modulators; HEK293-KCC2, thallium flux, FluoZin2 fluorescence; active compounds read high; actives 15% (n = 3,700); AID 1713; shares compounds with Cl transport mod; normalised thallium flux (F/F0 slope) at 10 µM;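 active = thallium flux slope above the same plate's solvent-only control mean plus 3 SD; inconclusive = the two replicate wells disagree; inactive = no significant difference from solvent-only control wells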
KCC2 bumet counter: bumetanide-insensitive thallium flux in KCC2 cells with ouabain, counter-screen; HEK293-KCC2 + bumetanide/ouabain, thallium flux FluoZin2; active compounds read high; normalized thallium flux at 10 µM; shares compounds with Cl transport mod; actives 49% (n = 3,700);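 active = thallium entry rate above the same plate's blocked-transporter control wells by more than 3 SD; inconclusive = the two repeat wells disagree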;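 also: raw slope of fluorescence over initial fluorescence between 10 and 20 s after thallium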
KCC2 secondary2: KCC2 (human) modulation, second secondary assay | shares compounds with Cl transport mod | AID 1715 | actives 23% (n = 3,700) | normalized thallium flux at 10 µM | HEK293-KCC2, thallium flux FluoZin2 fluorescence; actives lie on both sides; F/F0 rise rate, 10–20 s post-thallium;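 active = thallium flux slope more than 3 SD above or below the plate's solvent-only control mean, mostly below; inconclusive = the two repeat wells disagreed; inactive = no significant shift from solvent-only controls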
HEK293 Tl flux: counter-screen for KCC2 modulators: effect in parental HEK293 cells; thallium flux rate (normalised fluorescence) at 10 µM; thallium flux FluoZin2, ouabain; baseline-ratio fluorescence slope, 10–20 s after thallium; actives 46% (n = 3,700); shares compounds with Cl transport mod;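 active = thallium flux rate significantly above the same plate's solvent-only control wells, beyond their mean plus 3 SD; inconclusive = the two replicate wells gave conflicting results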
KCC2 retest ouab: confirmation of human KCC2 modulators with ouabain; shares compounds with Cl transport mod; HEK293-KCC2, thallium flux FluoZin2 fluorescence; bidirectional: low = inhibitor, high = activator; AID 1717; actives 48% (n = 3,700); raw Tl+ flux slope (below DMSO = inhibition, above = activation) at 10 µM;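 active = thallium flux slope beyond 3 SD from same-plate DMSO control mean in most replicates, usually higher, sometimes lower; inconclusive = repeat tests gave conflicting results; inactive = no significant difference from controls in most replicates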;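 also: slope of initial-normalized fluorescence between seconds 10 and 20 after thallium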
HEK counter2: counter-screen for KCC2 modulators: effect in parental HEK293 cells. shares compounds with Cl transport mod. thallium flux FluoZin-2 fluorescence slope. thallium flux slope at 10 µM. actives 33% (n = 3,700). AID 1718;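 active = thallium flux slope above the same plate's solvent-control mean plus 3 SD in both duplicate wells; inconclusive = duplicate wells that disagreed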;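 also: run without ouabain in cells lacking the KCC2 cotransporter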
Numbers stand for hits; . = inactive; ? = inconclusive; / = no result given. In the library only some 12% were active in any assay of this set; here they are far more common.

SMILES	Cl transport mod	WT yeast gro inh	Diaph inh CS	Diaph act CS	L major viab	ROMK mod	KCC2 secondary	KCC2 bumet counter	KCC2 secondary2	HEK293 Tl flux	KCC2 retest ouab	HEK counter2
Cc1ccc2c(c1)NC(=O)c1cc([N+](=O)[O-])ccc1O2	.	.	.	.	.	.	/	/	/	/	/	/
CN(C)c1ncc(S(=O)(=O)c2ccccc2)c(-c2ccc(Cl)cc2Cl)n1	-5.7	.	.	.	.	/	.	.	.	.	.	.
CCCCCCCC(=O)NNC(=O)c1c(O)c2ccccc2[nH]c1=O	.	/	/	/	/	/	/	/	/	/	/	/
CCCCNC(=O)c1ccc(CS(=O)(=O)c2cccc(C(F)(F)F)c2)o1	.	.	.	.	.	/	/	/	/	/	/	/
O=C1NC[C@@H](Cc2cccc3ccccc23)N(CC2CCCCC2)C1=O	-3	/	/	/	/	/	.	.	0.024	.	.	.
CC1=C(C(=O)OCC2CCCO2)C(c2ccccc2)NC(=O)N1 (stereo not given)	/	.	.	.	.	.	/	/	/	/	/	/
CC1CCN(c2c(NCC3CCC(C(=O)NCCc4ccccc4)CC3)c(=O)c2=O)CC1 (stereo not given)	-4.7	.	.	.	.	.	.	.	?	.	.	.
COc1ccccc1NC(=O)Cn1nnc(-c2ccccc2NC(=O)c2cnccn2)n1	.	.	.	.	.	.	/	/	/	/	/	/
CC(=O)Nc1ccc(NC(=O)COC(=O)CCc2nc3ccccc3s2)cc1	.	.	.	.	.	.	/	/	/	/	/	/
Cc1nc(C(=O)NCC(=O)c2ccccc2)c(C(F)(F)F)o1	.	/	/	/	/	/	/	/	/	/	/	/
NC1=NC(=O)/C(=C/c2ccccc2OS(=O)(=O)c2ccc3ccccc3c2)S1	.	.	.	.	.	/	/	/	/	/	/	/
O=C(NC(=S)N1CCN(c2ccc(F)cc2)CC1)c1cccs1	32	.	.	.	.	.	0.012	0.12	0.11	0.12	0.11	0.11
CCc1ccc(-c2cn(C3CCCCC3)c(=S)[nH]2)cc1	6	68	.	.	.	.	.	0.05	.	0.012	0.023	?
O=C(NCCN1CCOCC1)Nc1ccc(Cl)cc1Cl	.	.	.	.	.	.	/	/	/	/	/	/
CCOC(=O)c1sc(N2N=C(C)/C(=C\c3ccc(OCC(=O)OC)cc3)C2=O)nc1C	.	.	.	.	.	.	/	/	/	/	/	/
C=C(C)C1CC=C(C)/C(=N\NC(=O)CCC(=O)Nc2ccc(C)c(C)c2)C1 (stereo not given)	.	/	/	/	/	.	/	/	/	/	/	/
Cc1cc(C)c(S(=O)(=O)Nc2cccc3nsnc23)c(C)c1	23	.	.	.	.	.	0.0178	0.0736	.	0.0408	0.0735	0.0186
CN(C(=O)CSc1nc2cc([N+](=O)[O-])ccc2n1-c1ccc(F)cc1)C1CCS(=O)(=O)C1 (stereo not given)	4.9	.	.	.	.	.	.	0.023	.	0.014	?	0.011
CCCCn1ccnc1C(=O)c1ccc(S(=O)(=O)N(CCOC)CCOC)cc1	.	.	.	.	.	/	/	/	/	/	/	/
O=C(c1ccc2c3n(nc2c1)-c1ccc(Cl)cc1CO3)N1CCCCC1	-2.2	/	/	/	/	/	.	.	?	.	?	.
